For ten compounds, IC50 results are on record in ChEMBL document CHEMBL1142879, “Synthesis and biological evaluation of dialkylsubstituted maleic anhydrides as novel inhibitors of Cdc25 dual specificity phosphatases” (Eur J Med Chem, 2007).

A short description of assay [1]: Inhibition of horse liver alkaline phosphatase. Also noted: species or system Equus caballus. The essentials:
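Phosphatase activity was read with p-nitrophenyl phosphate as substrate, following a previously described method.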

Assay [2] concerns the target T1, M-phase inducer phosphatase 3 (Homo sapiens, UniProt P30307).
T1 sequence (P30307 whole entry): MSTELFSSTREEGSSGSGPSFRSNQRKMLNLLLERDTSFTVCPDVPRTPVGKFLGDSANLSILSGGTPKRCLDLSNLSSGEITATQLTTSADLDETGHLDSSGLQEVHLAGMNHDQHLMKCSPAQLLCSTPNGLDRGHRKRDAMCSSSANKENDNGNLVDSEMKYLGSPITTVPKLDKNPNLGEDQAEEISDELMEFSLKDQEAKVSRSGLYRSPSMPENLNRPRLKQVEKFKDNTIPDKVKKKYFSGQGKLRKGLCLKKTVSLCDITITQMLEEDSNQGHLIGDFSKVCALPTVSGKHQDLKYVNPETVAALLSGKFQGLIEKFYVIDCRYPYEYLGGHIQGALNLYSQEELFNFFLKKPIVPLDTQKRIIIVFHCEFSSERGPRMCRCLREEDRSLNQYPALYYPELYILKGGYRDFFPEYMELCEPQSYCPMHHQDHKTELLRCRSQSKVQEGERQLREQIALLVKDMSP
As to the kind of experiment: Inhibition of human GST-Cdc25C expressed in Escherichia coli BL21(DE3). The essentials:
(§1)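 GST fusion proteins (full-length Cdc25A and Cdc25C; Cdc25B catalytic domain) were expressed in E. coli grown with ampicillin and induced with IPTG at OD600 0.4–0.6 for 5 h. They were purified on glutathione-agarose. Activity was measured with p-nitrophenyl phosphate as substrate across a range of inhibitor concentrations. IC50 is the mean ± SD of at least two independent experiments, each with four determinations per concentration.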

In assay [3] the target is T2, M-phase inducer phosphatase 1 (Homo sapiens, UniProt P30304).
T2 sequence (P30304 whole entry): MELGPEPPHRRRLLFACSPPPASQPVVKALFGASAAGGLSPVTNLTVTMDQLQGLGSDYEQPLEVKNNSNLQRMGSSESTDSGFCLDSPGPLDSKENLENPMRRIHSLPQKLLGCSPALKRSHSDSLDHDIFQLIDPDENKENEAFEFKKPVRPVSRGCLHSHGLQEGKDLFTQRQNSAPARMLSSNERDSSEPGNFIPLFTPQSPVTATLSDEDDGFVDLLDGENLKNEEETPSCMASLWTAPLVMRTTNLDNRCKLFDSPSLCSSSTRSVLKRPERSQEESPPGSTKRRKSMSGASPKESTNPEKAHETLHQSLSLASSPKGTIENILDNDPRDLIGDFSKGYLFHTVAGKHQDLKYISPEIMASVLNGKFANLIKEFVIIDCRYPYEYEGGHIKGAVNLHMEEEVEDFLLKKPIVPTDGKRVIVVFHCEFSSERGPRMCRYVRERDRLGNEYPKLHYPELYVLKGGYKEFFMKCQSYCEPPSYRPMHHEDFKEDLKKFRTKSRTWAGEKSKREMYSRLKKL
As to the kind of experiment: Inhibition of human GST-Cdc25A expressed in Escherichia coli BL21(DE3). The essentials: as §1

For assay [4], the target named is T3, M-phase inducer phosphatase 2 (Homo sapiens, UniProt P30305).
T3 sequence (P30305 whole entry): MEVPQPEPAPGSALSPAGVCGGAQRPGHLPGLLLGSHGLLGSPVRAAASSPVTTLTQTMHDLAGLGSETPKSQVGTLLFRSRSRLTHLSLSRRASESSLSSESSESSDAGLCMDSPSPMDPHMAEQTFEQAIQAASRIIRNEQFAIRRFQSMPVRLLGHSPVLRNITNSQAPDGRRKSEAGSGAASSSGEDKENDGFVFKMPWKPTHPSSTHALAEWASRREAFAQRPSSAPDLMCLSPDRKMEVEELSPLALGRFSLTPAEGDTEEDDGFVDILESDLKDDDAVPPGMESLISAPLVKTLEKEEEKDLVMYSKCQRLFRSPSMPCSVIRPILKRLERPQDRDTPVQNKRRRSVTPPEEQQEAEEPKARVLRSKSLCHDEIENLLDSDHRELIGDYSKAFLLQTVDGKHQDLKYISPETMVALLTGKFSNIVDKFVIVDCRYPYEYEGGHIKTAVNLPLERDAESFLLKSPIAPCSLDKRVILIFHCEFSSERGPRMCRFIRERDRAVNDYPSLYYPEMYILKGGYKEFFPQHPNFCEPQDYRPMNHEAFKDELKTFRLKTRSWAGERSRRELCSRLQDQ
The assay is described as follows: Inhibition of human GST-Cdc25B expressed in Escherichia coli BL21(DE3). The procedure, abridged:
as §1

Regarding `CCCCCCC1=C(CCC(=O)O)C(=O)OC1=O`, the IC50 in assay [1], in assay [2], in assay [3] and in assay [4] was above 100 µM throughout.
Consider `CCCCCCCCC1=C(CCC(=O)O)C(=O)OC1=O`, for which the concentration for half-maximal inhibition (IC50) in assay [1], in assay [2], in assay [3] and in assay [4] was above 100 µM each time.
Consider `CCCCCCCCCCC1=C(CCC(=O)O)C(=O)OC1=O`, for which the IC50 in assay [1] was above 100 µM; in assay [2], 53.9 µM; in assay [3], 44.4 µM; in assay [4], 55.2 µM.
The matching figures for `CCCCCCCCCCCCCC1=C(CCC(=O)O)C(=O)OC1=O`: above 100 µM, 5.7 µM, 8.1 µM and 8.7 µM.
With `CCCCCCCCCCCCCCC1=C(CCC(=O)O)C(=O)OC1=O`, the IC50 in assay [1] is above 100 µM; in assay [2] it was 12.6 µM; in assay [3], 6.3 µM; in assay [4], 11.6 µM.
In assay [1], `CCCCCCCCCCCCCCCCCC1=C(CCC(=O)O)C(=O)OC1=O` showed an IC50 above 100 µM.
Take `CCCCCCCC/C=C\CCCCCCCC1=C(CCC(=O)O)C(=O)OC1=O`: the IC50 was above 100 µM in assay [1], 8.8 µM in assay [2], 4.5 µM in assay [3] and 6.7 µM in assay [4].
For `CCCCCCCCCC1=C(CCC(=O)O)C(=O)OC1=O`, the concentration for half-maximal inhibition (IC50) in assay [1], in assay [2], in assay [3] and in assay [4] was above 100 µM in each case.
Regarding `CCCCCCCCCCCC1=C(CCC(=O)O)C(=O)OC1=O`, the 50% inhibitory concentration (IC50) in assay [1] is above 100 µM; in assay [2], above 100 µM; in assay [3], 44.3 µM; in assay [4] it was 47.7 µM.
On to `CCCCCCCCCCCCCCCC1=C(CCC(=O)O)C(=O)OC1=O`, for which the IC50 in assay [1] was above 100 µM; in assay [2] it was 8.6 µM; in assay [3], 4.7 µM; in assay [4], 7.6 µM.
